Calls of active or inactive are those of the source. The rule behind the calls is not given here.
Tests used:
[1] = molecular target: Histone deacetylase 1 (Homo sapiens) (UniProt Q13547); experiment: Inhibition of human HDAC1 (unknown origin) at 1 uM using Fluor de Lys substrate fluorimetric assay
In short: (§1)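 Recombinant HDAC1 incubated 1 h with inhibitor (0–1 μM) and class I-specific Fluor de Lys substrate, then developer added and fluorescence read. Compound with substrate and developer but no enzyme served as interference control. Three experiments, each in triplicate.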

[2] = molecular target: Histone deacetylase 1 (Homo sapiens) (UniProt Q13547); experiment: Inhibition of human HDAC1 (unknown origin) at 0.1 uM using Fluor de Lys substrate fluorimetric assay; in short: as §1
[3] = molecular target: T1, Histone deacetylase (Homo sapiens) (UniProt Q13547+O15379+Q9UBN7+Q92769+Q9UQL6+Q8WUI4+Q9BY41+Q96DB2+P56524+Q9UKV0+Q969S8); experiment: Inhibition of human HDAC in human HCT116 cells assessed as global histone H3 lysine-9 acetylation levels at 0.01 to 1 uM after 24 hrs by Western blotting method; type: cell-based; details: HCT-116
In short: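 HCT116 cells treated 24 h with 10 nM, 100 nM or 1 μM compound, or DMSO. Western blot probed with anti-acetyl-H3 primary antibody and β-actin as loading control. Detection by dye-conjugated secondary antibodies on an infrared scanner.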

[4] = molecular target: Histone deacetylase 1 (Homo sapiens) (UniProt Q13547); experiment: Inhibition of human HDAC1 (unknown origin) at 0.01 to 1 uM using Fluor de Lys substrate fluorimetric assay
[5] = molecular target: T2, Protein deacetylase HDAC6 (Homo sapiens) (UniProt Q9UBN7); experiment: Inhibition of human HDAC6 (unknown origin) at 5 uM using Fluor de Lys substrate fluorimetric assay
T2 sequence (whole entry): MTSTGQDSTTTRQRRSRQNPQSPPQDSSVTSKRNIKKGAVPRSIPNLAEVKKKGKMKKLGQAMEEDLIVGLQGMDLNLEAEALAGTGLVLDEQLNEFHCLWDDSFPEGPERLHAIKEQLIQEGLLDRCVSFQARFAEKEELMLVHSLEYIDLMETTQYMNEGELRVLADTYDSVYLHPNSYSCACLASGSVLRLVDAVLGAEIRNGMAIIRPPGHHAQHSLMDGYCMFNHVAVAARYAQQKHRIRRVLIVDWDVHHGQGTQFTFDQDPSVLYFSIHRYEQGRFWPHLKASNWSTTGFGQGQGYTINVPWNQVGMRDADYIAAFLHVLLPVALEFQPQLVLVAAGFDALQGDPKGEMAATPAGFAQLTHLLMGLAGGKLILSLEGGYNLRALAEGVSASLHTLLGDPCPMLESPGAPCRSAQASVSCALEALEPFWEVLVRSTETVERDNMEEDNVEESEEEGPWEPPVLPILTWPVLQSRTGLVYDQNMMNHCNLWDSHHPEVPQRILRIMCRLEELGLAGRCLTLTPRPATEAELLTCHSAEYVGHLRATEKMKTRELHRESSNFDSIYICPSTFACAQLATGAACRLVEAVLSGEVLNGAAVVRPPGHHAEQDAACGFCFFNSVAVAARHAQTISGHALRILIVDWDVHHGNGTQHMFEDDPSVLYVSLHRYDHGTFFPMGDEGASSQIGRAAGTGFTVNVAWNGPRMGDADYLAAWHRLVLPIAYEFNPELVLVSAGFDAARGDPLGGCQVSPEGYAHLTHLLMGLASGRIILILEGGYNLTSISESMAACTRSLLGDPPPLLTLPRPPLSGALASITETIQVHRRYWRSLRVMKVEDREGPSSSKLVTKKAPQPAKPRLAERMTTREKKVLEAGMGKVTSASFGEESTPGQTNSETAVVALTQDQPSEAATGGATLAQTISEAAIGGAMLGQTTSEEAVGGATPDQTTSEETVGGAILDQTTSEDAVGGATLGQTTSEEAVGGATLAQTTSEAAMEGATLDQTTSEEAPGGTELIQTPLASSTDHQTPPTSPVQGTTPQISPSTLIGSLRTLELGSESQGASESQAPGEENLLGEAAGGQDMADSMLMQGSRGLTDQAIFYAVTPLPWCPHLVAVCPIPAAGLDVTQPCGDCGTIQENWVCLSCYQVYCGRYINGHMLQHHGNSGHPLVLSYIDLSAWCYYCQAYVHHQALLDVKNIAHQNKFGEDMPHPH
In short: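 Recombinant HDAC6 from a fluorimetric kit, with a substrate specific for class II activity. Enzyme, inhibitor (0–5 μM) and Fluor de Lys substrate incubated 1 h, then developer added before the fluorescence read. Compound-only controls without enzyme, with substrate and developer, checked for signal interference. Three independent experiments, each in triplicate.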

[6] = molecular target: T2, Protein deacetylase HDAC6 (Homo sapiens); experiment: Inhibition of human HDAC6 (unknown origin) at 0.01 to 5 uM using Fluor de Lys substrate fluorimetric assay
In short: (§2)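 Recombinant HDAC6 incubated 1 h with inhibitor (0–5 μM) and class II-specific Fluor de Lys substrate, then developer added and fluorescence read. Compound with substrate and developer but no enzyme served as interference control. Three experiments, each in triplicate.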

[7] = molecular target: T1, Histone deacetylase (Homo sapiens); details: HCT-116, 1 uM
HCT-116 [8] = experiment: Growth inhibition of human HCT116 cells at 5 uM after 96 hrs by MTS assay; type: functional, cell-based
In short: (§3)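 HCT116 colorectal cells seeded at 3×10⁴ cells/well in quadruplicate, attached overnight, then medium replaced with compound-containing medium; 96 h at 37 °C, 5% CO₂. CellTiter 96 One Solution MTS added, 1.5 h at 37 °C, absorbance at 490 nm. Two experiments, each with 4 replicates, mean with SEM; GI50 taken from growth curves.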

[9] = molecular target: T2, Protein deacetylase HDAC6 (Homo sapiens); experiment: Inhibition of human HDAC6 (unknown origin) at 1 uM using Fluor de Lys substrate fluorimetric assay; in short: as §2
[10] = Growth inhibition of human HCT116 cells after 96 hrs by MTS assay; type: functional; details: HCT-116, 96 h; in short: as §3
HCT-116 [11] = experiment: Inhibition of cell proliferation of human HCT116 cells at […] after 96 hrs by MTS assay; type: functional, cell-based
In short: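 HCT116 colorectal cells seeded at 3×10⁴ cells/well in quadruplicate, left to attach overnight, then given fresh medium with compound for 96 h at 37 °C, 5% CO₂. MTS reagent added for 1.5 h, absorbance read at 490 nm. Mean of two experiments, each with 4 replicates.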

Histone deacetylase 1 (Homo sapiens), sequence (Q13547 whole entry): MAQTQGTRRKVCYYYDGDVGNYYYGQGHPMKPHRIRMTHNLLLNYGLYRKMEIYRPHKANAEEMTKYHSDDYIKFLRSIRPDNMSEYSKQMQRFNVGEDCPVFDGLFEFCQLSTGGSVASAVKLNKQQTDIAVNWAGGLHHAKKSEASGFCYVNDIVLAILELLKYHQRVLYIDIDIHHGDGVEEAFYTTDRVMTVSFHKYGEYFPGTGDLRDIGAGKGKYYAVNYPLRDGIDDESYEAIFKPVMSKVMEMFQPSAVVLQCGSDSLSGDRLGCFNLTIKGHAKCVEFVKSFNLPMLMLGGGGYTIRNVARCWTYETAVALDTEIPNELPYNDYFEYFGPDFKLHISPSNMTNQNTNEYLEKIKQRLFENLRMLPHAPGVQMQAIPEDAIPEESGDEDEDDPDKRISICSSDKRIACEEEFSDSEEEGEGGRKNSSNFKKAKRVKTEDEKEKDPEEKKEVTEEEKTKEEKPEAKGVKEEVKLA

Row | Compound | inhibition [1] [%] | inhibition [2] | inhibition [3] | inhibition [4] | inhibition [5] [%] | inhibition [6] | inhibition [7] | growth inhibition (GI) (HCT-116 [8]) | inhibition [9] [%] | GI50 [10] [nM] | inhibition (HCT-116 [11])
1 | CCCCCCCC(=O)SCC/C=C/[C@@H]1CC(=O)NCc2nc(cs2)C2=N[C@@](C)(CS2)C(=O)N[C@@H](C(C)C)C(=O)O1 | > 90 | 15% | Active | Active | 75 | Active |  |  |  |  | 
2 | CCCCCCCC(=O)SCC/C=C/[C@@H]1CC(=O)NCc2nc(cs2)C2=N[C@](C)(CS2)C(=O)N[C@@H](C(C)C)C(=O)O1 | < 15 |  | inactive |  |  |  | Active | inactive |  |  | 
3 | C=CC[C@@H]1NC(=O)[C@]2(C)CSC(=N2)c2csc(n2)CNC(=O)C[C@@H](/C=C/CCSC(=O)CCCCCCC)OC1=O | > 90 | inactive | Active | Active | 55 |  |  |  | 50 | 10 | inactive
4 | CCCCCCCC(=O)SCC/C=C/[C@@H]1CC(=O)NCc2nc(cs2)C2=N[C@@](C)(CS2)C(=O)N[C@H](Cc2cccc3ccccc23)C(=O)O1 | < 15 |  | inactive |  |  | inactive |  | inactive |  |  | 
5 | CCCCCCCC(=O)SCC/C=C/[C@@H]1CC(=O)NCc2nc(cs2)C2=N[C@@](C)(CS2)C(=O)N[C@@H](Cc2cccc3ccccc23)C(=O)O1 | > 90 | 15% | Active | Active | 50 |  |  |  | 50 | 56 | inactive

— ChEMBL document CHEMBL3352516, “Synthesis and biological evaluation of largazole analogues with modified surface recognition cap groups” (2014)
